# T cruzi inh: blocks replication of Trypanosoma cruzi; AID 1885; T. cruzi beta-gal in NIH3T3, luminescence, 90 h; inhibition, % (concentration not given with the values); 300,000 tested, 1.4% active;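 active means mean inhibition across valid replicates above about 55%, limit read from the data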;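 further: signal also drops with host cell toxicity which is not excluded here; 0% = plate median of DMSO wells and 100% = zero luminescence signal; higher percent means less beta-gal luminescence so fewer parasites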
#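 Read-out: Parasite load inhibition, % | Test system: Mouse NIH/3T3 fibroblasts infected with β-gal-expressing T. cruzi Tulahuen C4 | Amount: 5,000 cells/well | Medium: DMEM, 2% fetal bovine serum | Signal: GalScreen β-gal luminescence, detergent lysis, 60 min | Timing: 3 h attach, ≥90 h co-culture | Also added: Tulahuen C4 trypomastigotes, 5000/well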
# GPR7 antag: human neuropeptides B/W receptor 1 antagonism. P48145. GPR7-expressing cells, fluorescence antagonist assay. inhibition, % at 4.4 µM. 290,000 tested, 1.1% active. AID 1861; in the data active means inhibition above about 16%, passing the limit was not always enough;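 further: cells stimulated with the agonist NPW; 0% = agonist with vehicle and 100% = vehicle without agonist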
# Target sequence (P48145 whole entry, looked up): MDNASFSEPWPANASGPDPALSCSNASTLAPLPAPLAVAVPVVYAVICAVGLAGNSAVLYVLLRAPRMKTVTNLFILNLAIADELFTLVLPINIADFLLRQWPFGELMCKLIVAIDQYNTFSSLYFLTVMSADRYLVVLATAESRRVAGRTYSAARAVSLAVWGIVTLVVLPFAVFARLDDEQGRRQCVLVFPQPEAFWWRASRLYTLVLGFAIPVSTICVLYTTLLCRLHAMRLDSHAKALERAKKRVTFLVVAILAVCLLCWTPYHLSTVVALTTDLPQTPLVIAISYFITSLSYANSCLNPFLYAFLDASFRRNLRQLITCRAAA
# Jurkat NFkB inh: lowers PMA/ionomycin-induced NF-kB signal in Jurkat cells | inhibition, % at 4 µM | PMA/ionomycin-induced NF-kB luciferase reporter, luminescence | 330,000 tested, 0.53% active; in the data active means inhibition above about 50%
# HSF1 inhib: HSF1 inhibition. NIH3T3-HGL HSE-luciferase, MG132-induced, luminescence 8 h; active compounds read low. activity change, negative = inhibition, % at 7.5 µM (by protocol). 300,000 tested, 0.77% active. AID 2098;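 active means more than half of replicate wells show activity change below -50%, luminescence cut by over half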;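 further: luciferase reports HSF-1 transcriptional activity via heat shock element; 0% = median of DMSO wells and -100% = zero luminescence signal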
# HSF1 activator: increases HSF-1 driven luciferase reporter signal; NIH3T3-HGL HSF-1 luciferase reporter, MG132, 8 h; 100% = twice DMSO control signal; activation, % at 9 µM; 300,000 tested, 1.7% active; AID 504408;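 active means mean replicate activation of at least 50% with a set share of replicates each reaching 50%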;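 further: 0% = median of the neutral control wells and 100% = twice that signal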
# 697 NFkB inh: inhibitors of the PMA/ionomycin-induced NF-kB reporter in 697 B cells | AID 435022 | 697 B-cell NF-kB luciferase reporter, 16 h | 330,000 tested, 0.33% active | inhibition, % at 4 µM; in the data active means inhibition above about 35%
# Active calls of the source: *; ? = inconclusive; / = no result shown. An excerpt weighted towards active compounds, which were near 4.8% of everything screened.
SMILES,T cruzi inh,GPR7 antag,Jurkat NFkB inh,HSF1 inhib,HSF1 activator,697 NFkB inh
Cc1cc(=O)oc2cc(NC(=O)CC3(CC(=O)O)CCCC3)ccc12,-9.6,-14.1,2.1,1.7,6.2,-12.5
O=C(CC1CS(=O)(=O)CC1CC(=O)Oc1ccccc1F)Oc1ccccc1F (stereo not given),-12.8,-1.9,11.1,4.7,2.5,26.5
CCOC(=O)c1c(NC(C)=O)sc2c(O)c(CN3CCN(CC)CC3)ccc12,5.2,-6.3,-18.3,75.5,112.5*,11.6
COc1ccc(CCNC(=O)[C@@H](NC(=O)N2CCn3c2nc2ccccc23)C(C)C)cc1OC,-1.9,-7.8,-7.5,7.8,25.7,2.0
CCCc1cc2c(=O)c(-c3ccc4c(c3)OCCO4)coc2cc1OC(=O)c1ccco1,7.3,3.1,-89.5,32.5,64.5*,-186.5
CN(C)CCCn1c(SCC(=O)N2c3ccccc3Sc3ccccc32)nc2ccccc2c1=O,58.0*,-1.2,/,5.1,-3.0,/
CCSc1nsc(NC(=O)Nc2ccccc2F)n1,-0.7,1.2,-43.6,25.7,44.7,-92.3
CC(=O)c1ccc(N2CCN(Cc3nc(Cc4ccccc4)no3)CC2)cc1,-9.4,12.4,-13.7,-5.0,14.7,3.5
O=C(CSc1ccc2ccccc2n1)Nc1ccc(N2CCOCC2)cc1,31.7,-10.5,-32.2,0.9,21.3,-18.6
Oc1ccccc1N1CCN(c2ncnc3scc(-c4ccccc4)c23)CC1,0.5,-13.8,2.3,-8.3,-7.4,6.3
Cc1cccc(OCCCC(=O)Nc2nccs2)c1,1.8,1.7,12.8,38.1,66.7*,12.4
CC(C)[C@H](NC(=O)c1cccc(CN(Cc2ccccc2)C(=O)c2ccccc2)c1)C(=O)O,-7.4,/,6.9,-11.9,-17.9,4.9
COc1ccc(C2CC(c3ccccc3)=NN2C(=O)COC(=O)c2ccc(S(C)(=O)=O)cc2)cc1 (stereo not given),16.1,/,-3.5,2.7,-7.6,-2.1
COc1ccc(NC(=O)CSc2nccn2-c2cccc(OC)c2)cc1,/,-2.1,10.4,/,/,-16.9
Cn1c(=O)c(NCCc2ccccc2)c2c3c(cccc31)C(=O)c1ccccc1-2,34.1,64.0*,-8.2,6.7,44.6,18.5
O=C(Cc1cccs1)NCc1ccccc1Br,-0.8,21.3,-51.2,25.6,93.8*,-13.6
CC(C)Cn1c(N)c(C(=O)COC(=O)c2ccc([N+](=O)[O-])o2)c(=O)n(C)c1=O,11.0,-0.6,9.7,52.6,66.9*,18.7
Cc1ncc([N+](=O)[O-])n1CC(=O)NCCc1ccccc1,-0.2,-12.5,-1.3,-62.5*,-70.3,5.5
CC1CCC(C(C)C)C(OC(=O)COC(=O)c2cc(O)ccc2N)C1 (stereo not given),70.1*,-16.3,18.4,4.3,-2.3,1.4
CCC(Sc1nc2ccncc2[nH]1)C(=O)Nc1ccc(C)c(Cl)c1 (stereo not given),61.9*,-3.7,-14.2,9.5,11.7,-21.2
O=C(/C=C(\c1ccccc1)n1cncn1)c1ccccc1,27.9,18.9,4.3,-2.7,-4.7,24.1
Cc1ccc(C(c2c(C)nn(-c3ccccc3)c2N)c2c(C)nn(-c3ccccc3)c2N)cc1,18.1,-5.1,1.1,68.0,92.7*,-15.0
CCN1C(=O)[C@H]2[C@@H](c3ccc(-c4cccc(Cl)c4)cc3)N[C@@](Cc3ccccc3)(C(=O)OC)[C@H]2C1=O,55.3*,/,14.8,3.4,-7.3,8.7
CN(Cc1ccccc1)C(=O)COC(=O)c1cc2ccccc2oc1=O,/,/,2.8,/,/,18.1
N#Cc1c(C(F)(F)F)cc(-c2ccco2)nc1SCc1ccncc1,61.5*,-6.8,18.9,-6.7,1.9,-15.7
SMILES,T cruzi inh,GPR7 antag,Jurkat NFkB inh,HSF1 inhib,HSF1 activator,697 NFkB inh
S=C(Nc1ccc2nsnc2c1)NC1CCCCC1,8.5,-5.4,-47.5,30.7,82.1*,-40.9
CC1CC(C)CN(CC(=O)c2cccs2)C1 (stereo not given),-8.7,-2.4,-6.2,6.9,-10.9,3.7
C/C(=N\NC(=O)COc1ccccc1-c1ccccc1)c1cccnc1,1.5,9.1,15.8,-30.3,-27.9,3.6
Cc1cccc(NC(=S)/N=C(\N)Nc2nc(C)c3ccc(C)cc3n2)c1,59.8*,-5.0,30.4,11.2,37.0,-23.8
CC1CN(CC(O)COc2ccc(C(C)C)cc2)CC(C)O1 (stereo not given),-5.7,-6.6,-2.6,-8.6,-5.2,-0.7
COc1ccc(C(=O)Nc2ccccc2C(=O)N2CCOCC2)cc1,-24.0,4.1,2.1,-3.3,2.3,9.3
COc1ccc(OC)c(S(=O)(=O)Nc2ccccc2SC)c1,-5.9,13.9*,1.2,1.3,6.9,0.7
Cc1c(C(=O)NCC2COc3ccccc3O2)oc2ccc(S(=O)(=O)N3CCOCC3)cc12 (stereo not given),8.4,-9.2,10.1,-4.4,-0.9,5.7
O=c1c2ccccc2cnn1CCOc1cccc(Br)c1,2.9,8.8,-93.7,54.8,93.8*,-90.2
COc1ccc(NC(=O)CSc2nc(N)c3cc4c(nc3n2)CCCC4)cc1,-10.0,-7.7,-29.6,40.6,57.7*,-24.5
O=[N+]([O-])c1ccc(-c2ccc(S(=O)(=O)NCCN3CCCC3)cc2)cc1,7.8,-14.5,34.1,-8.8,-7.1,-27.5
O=C(CSc1nnc(-c2ccncc2)o1)NC1C2CC3CC(C2)CC1C3 (stereo not given),45.8,-7.4,-0.8,-5.1,2.6,-9.9
O=C(COC(=O)COc1ccccc1F)Nc1ccc2c(c1)OCO2,/,/,5.7,/,/,12.8
C=CCOc1ccc(/C=C(\C#N)C(=O)Nc2ccccn2)cc1,-15.2,-12.2,7.9,5.4,14.4,2.4
CCCCn1c(N)c(-c2nc3ccccc3o2)c2c([N+](=O)[O-])nn(C)c(=O)c21,7.6,-11.9,4.5,1.7,6.6,16.3
CCCCCCc1cc2cc(S(=O)(=O)c3ccc(F)c(Cl)c3)c(=O)oc2cc1O,9.7,-5.2,26.5,?,-41.4,-19.0
O=C(COC(=O)c1ccc([N+](=O)[O-])s1)c1ccc[nH]1,/,/,4.9,/,/,-3.4
O=c1c2c3c(sc2nc(NCCOCCO)n1Cc1ccco1)CCCCC3,/,-11.2,-12.0,-61.7*,-62.2,-49.7
Cc1cc(N/N=C/c2ccccc2O)nc(-c2ccccc2O)n1,34.7,1.9,-24.6,19.5,11.6,-17.1
Cc1ccc(COc2ccc(/C=N/O)cc2)cc1,5.8,-20.3,-92.5,26.9,44.3,-36.2
COCCNC(=O)C1CC(=O)N(C2CCCCC2)C1 (stereo not given),-2.4,-10.5,4.7,15.0,55.4*,21.7
CC(=O)OC(C)C(=O)NS(=O)(=O)c1ccc(C)cc1 (stereo not given),-17.6,9.7,-4.0,38.2,70.7*,7.4
